pIC50, pKi: −log10 of the molar value. Starred links: 1 amine or outer side, 2 acyl side, 3 side chain; linkers in the order of their positions; H or OH if unused. Positions of bridges follow the written chain, without caps; N, C: chain ends. Non-standard residues stand in square brackets, D forms with d. Residues, ends and D or L forms follow the SMILES beside them. X2 = O=C(CN([C@@H](CS[*:3])C(=O)[*:2])[*:1])c1ccccc1; X4 = O=C([C@@H](N[*:1])[C@@H](S[*:3])c1ccccc1)[*:2]; X1 = O=C([C@@H](N[*:1])[C@H](S[*:3])c1ccccc1)[*:2]; NMeR = CN[C@@H](CCCNC(=N)N)C(=O)O; Pen = CC(C)(S)[C@H](N)C(=O)O
Tests used:
[1] = molecular target: Integrin alpha-IIb/beta-3 (Homo sapiens, UniProt P05106+P08514); experiment: Tested for inhibition of fibrinogen binding to purified GPIIb/IIIa isolated from human platelets and reconstituted in liposomes
Sequence of Integrin alpha-IIb/beta-3 (P05106 27-788 limits assumed): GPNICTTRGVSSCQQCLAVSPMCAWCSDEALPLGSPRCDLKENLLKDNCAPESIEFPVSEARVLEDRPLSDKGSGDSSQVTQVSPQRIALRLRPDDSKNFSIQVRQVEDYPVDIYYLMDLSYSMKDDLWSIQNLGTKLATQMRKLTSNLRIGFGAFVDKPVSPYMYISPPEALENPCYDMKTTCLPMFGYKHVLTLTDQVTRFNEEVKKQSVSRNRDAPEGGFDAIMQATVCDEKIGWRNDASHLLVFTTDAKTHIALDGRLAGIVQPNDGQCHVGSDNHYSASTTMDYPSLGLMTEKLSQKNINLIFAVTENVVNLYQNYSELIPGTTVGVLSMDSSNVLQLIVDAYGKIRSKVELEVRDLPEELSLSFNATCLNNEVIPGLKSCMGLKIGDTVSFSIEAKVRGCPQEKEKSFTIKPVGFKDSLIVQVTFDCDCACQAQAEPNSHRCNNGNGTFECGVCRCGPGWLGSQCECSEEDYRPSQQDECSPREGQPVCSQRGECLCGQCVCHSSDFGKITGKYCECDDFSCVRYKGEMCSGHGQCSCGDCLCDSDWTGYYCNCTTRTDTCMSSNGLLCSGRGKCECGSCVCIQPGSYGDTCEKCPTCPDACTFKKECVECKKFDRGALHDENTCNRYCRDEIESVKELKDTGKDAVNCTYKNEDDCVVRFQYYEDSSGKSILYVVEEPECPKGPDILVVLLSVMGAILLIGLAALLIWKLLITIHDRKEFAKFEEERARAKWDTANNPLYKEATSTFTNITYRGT
Sequence of Integrin alpha-IIb/beta-3 (P08514 32-887 limits assumed): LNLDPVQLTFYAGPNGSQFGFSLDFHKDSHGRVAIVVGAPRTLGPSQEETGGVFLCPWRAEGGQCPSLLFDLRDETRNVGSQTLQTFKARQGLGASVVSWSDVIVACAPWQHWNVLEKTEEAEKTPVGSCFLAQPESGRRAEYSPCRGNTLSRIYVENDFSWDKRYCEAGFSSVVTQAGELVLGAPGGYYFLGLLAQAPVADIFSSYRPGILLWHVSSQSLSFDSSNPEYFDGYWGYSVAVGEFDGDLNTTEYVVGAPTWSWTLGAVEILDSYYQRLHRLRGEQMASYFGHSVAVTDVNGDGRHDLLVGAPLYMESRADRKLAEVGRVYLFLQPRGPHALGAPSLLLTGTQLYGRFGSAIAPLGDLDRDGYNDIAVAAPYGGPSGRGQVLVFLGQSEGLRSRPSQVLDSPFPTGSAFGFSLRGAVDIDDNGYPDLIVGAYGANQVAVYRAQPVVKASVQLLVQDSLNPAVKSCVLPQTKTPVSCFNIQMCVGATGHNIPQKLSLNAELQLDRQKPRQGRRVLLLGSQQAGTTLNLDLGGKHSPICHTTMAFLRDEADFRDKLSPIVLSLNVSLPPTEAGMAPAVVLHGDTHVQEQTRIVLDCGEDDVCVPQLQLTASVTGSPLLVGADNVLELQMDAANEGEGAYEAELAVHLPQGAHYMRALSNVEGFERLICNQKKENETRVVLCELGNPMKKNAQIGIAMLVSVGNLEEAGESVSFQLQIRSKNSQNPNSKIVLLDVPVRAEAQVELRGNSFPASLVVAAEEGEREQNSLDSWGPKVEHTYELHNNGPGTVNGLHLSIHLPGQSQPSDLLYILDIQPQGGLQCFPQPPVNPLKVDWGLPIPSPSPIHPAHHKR
Sequence of Integrin alpha-IIb/beta-3 (P08514 891-1039 limits assumed): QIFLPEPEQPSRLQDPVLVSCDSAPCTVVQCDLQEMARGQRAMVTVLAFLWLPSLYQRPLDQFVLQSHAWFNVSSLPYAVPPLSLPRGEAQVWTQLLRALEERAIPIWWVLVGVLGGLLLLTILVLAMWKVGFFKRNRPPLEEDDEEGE
Method in brief: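 Displacement of [¹²⁵I]fibrinogen from purified human platelet GPIIb/IIIa incorporated into phospholipid vesicles. Values without statistical limits come from a single determination.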

Canis familiaris = species on record: Canis familiaris; experiment: Inhibition of platelet aggregation in canine platelet rich plasma induced by ADP; assay type: functional, Canis lupus familiaris
Method in brief: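 Citrated canine PRP aggregation read optically by light transmittance. Peptide stock was 12 mM in 0.2 M acetic acid. Final 200 µM peptide and 10 µM ADP, pH 7.7, after 5-min preincubation with peptide.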

| SMILES | pKi [1] | pIC50 (Canis familiaris; Canis lupus familiaris, Plasma) | pIC50 (Canis familiaris) |
| --- | --- | --- | --- |
| CC(=O)N[C@H]1CSSC(C)(C)[C@@H](C(N)=O)NC(=O)[C@H](CC(=O)O)N(C)C(=O)CNC(=O)[C@H](CCCNC(=N)N)NC1=O (single isomer, unassigned) | 4.60 | – | – |
| CC(=O)N[C@H]1CSSC(C)(C)[C@@H](C(=O)O)NC(=O)[C@H](CC(=O)O)NC(=O)CNC(=O)[C@H](CCCN=C(N)N)N(C)C1=O (Ac-C[NMeR]GD[Pen]-OH; disulfide 1-5) | 8.07 | 7.10 | – |
| CCN1C(=O)[C@H](NC(C)=O)CSSC(C)(C)[C@H](C(N)=O)NC(=O)[C@@H](CC(=O)O)NC(=O)CNC(=O)[C@H]1CCCNC(=N)N (single isomer, unassigned) | 7.19 | – | – |
| CC(=O)N[C@@H]1CSSC(C)(C)[C@H](C(N)=O)NC(=O)[C@@H](CC(=O)O)NC(=O)CNC(=O)[C@H](CCCN=C(N)N)N(C)C1=O | 7.09 | 5.75 | – |
| CC(=O)N[C@H]1CSSC(C)(C)[C@@H](C(N)=O)NC(=O)[C@H](CC(=O)O)NC(=O)CNC(=O)[C@H](CCCN=C(N)N)NC(=O)CN(C)C1=O (single isomer, unassigned) | – | 5.92 | – |
| CCN1C(=O)[C@@H](NC(C)=O)CSSC(C)(C)[C@@H](C(N)=O)NC(=O)[C@H](CC(=O)O)NC(=O)CNC(=O)[C@@H]1CCCN=C(N)N (single isomer, unassigned) | – | 6.05 | – |
| N=C(N)NCCC[C@@H]1NC(=O)c2ccccc2SSC[C@@H](C(N)=O)NC(=O)[C@H](CC(=O)O)NC(=O)CNC1=O (single isomer, unassigned) | – | 5.09 | – |
| CN1C(=O)[C@@H](N)CSSC(C)(C)[C@@H](C(=O)O)NC(=O)[C@H](CC(=O)O)NC(=O)CNC(=O)[C@@H]1CCCN=C(N)N (H-C[NMeR]GD[Pen]-OH; disulfide 1-5) | 8.32 | 6.92 | – |
| CC(=O)N[C@@H]1C(=O)N[C@@H](CCCN=C(N)N)C(=O)NCC(=O)N[C@@H](CC(=O)O)C(=O)N[C@H](C(N)=O)CSSC1(C)C (single isomer, unassigned) | 6.73 | 5.10 | – |
| CC(=O)N[C@H]1CSSc2ccccc2NC(=O)[C@H](CC(=O)O)NC(=O)CNC(=O)[C@H](CCCN=C(N)N)N(C)C1=O (single isomer, unassigned) | – | 6.77 | – |
| CN1C(=O)[C@@H]2CCCN2C(=O)c2ccccc2SSc2ccccc2NC(=O)[C@H](CC(=O)O)NC(=O)CNC(=O)[C@@H]1CCCN=C(N)N | 6.09 | 6.00 | – |
| CC(=O)N[C@H]1CSS[C@H](c2ccccc2)[C@@H](C(=O)O)NC(=O)[C@H](CC(=O)O)NC(=O)CNC(=O)[C@H](CCCN=C(N)N)N(C)C1=O (Ac-C[NMeR]GD[X1]-OH; disulfide 1-5) | – | 7.40 | – |
| CC(=O)N[C@H]1CSSC(C)(C)[C@@H](C(N)=O)NC(=O)[C@H](CC(=O)O)NC(=O)CNC(=O)[C@H](CCCN=C(N)N)N(C)C(=O)CN(Cc2ccccc2)C1=O (single isomer, unassigned) | 6.37 | 6.54 | – |
| CC(=O)N[C@@H]1CSSC(C)(C)[C@H](C(N)=O)NC(=O)[C@@H](CC(=O)O)NC(=O)CNC(=O)[C@H](CCCNC(=N)N)NC1=O | 6.14 | 5.39 | – |
| CC(=O)N[C@H]1CSS[C@@H](c2ccccc2)[C@@H](C(N)=O)NC(=O)[C@H](CC(=O)O)NC(=O)CNC(=O)[C@H](CCCNC(=N)N)N(C)C1=O (Ac-C[NMeR]GD[X4]-NH2; disulfide 1-5) | 7.35 | – | – |
| CC(=O)N[C@H]1CSSC(C)(C)[C@@H](C(N)=O)NC(=O)[C@H](CC(=O)O)NC(=O)CNC(=O)[C@H](CCCN=C(N)N)N(C)C(=O)CN(C)C1=O (single isomer, unassigned) | 7.70 | 6.82 | – |
| CC(=O)N[C@H]1CSSC[C@@H](C(N)=O)NC(=O)[C@H](CC(=O)O)NC(=O)CNC(=O)[C@H](CCCN=C(N)N)NC1=O (single isomer, unassigned) | – | 4.79 | – |
| CC(=O)N[C@H]1CSSc2ccccc2NC(=O)[C@H](CC(=O)O)NC(=O)CNC(=O)[C@H](CCCNC(=N)N)NC1=O (single isomer, unassigned) | 6.55 | – | – |
| CC(=O)N[C@H]1CSSC(C)(C)[C@@H](C(N)=O)NC(=O)[C@H](CC(=O)O)NC(=O)CNC(=O)[C@H](CCCNC(=N)N)N(C)C(=O)[C@@H]2CCCN2C1=O | < 5.00 | – | – |
| CN1C(=O)c2ccccc2SSc2ccccc2NC(=O)[C@@H](CC(=O)O)NC(=O)CNC(=O)[C@@H]1CCCN=C(N)N | – | 6.22 | – |
| CC(=O)N[C@H]1CSSC(C)(C)[C@@H](C(N)=O)NC(=O)[C@H](CC(=O)O)N(C)C(=O)CNC(=O)[C@H](CCCNC(=N)N)N(C)C1=O (single isomer, unassigned) | 5.15 | – | – |
| CC(=O)N[C@H]1CSSC(C)(C)[C@@H](C(N)=O)NC(=O)[C@H](CC(=O)O)NC(=O)CNC(=O)[C@H](CCCN=C(N)N)NC(=O)CNC1=O (single isomer, unassigned) [listing 1 of 2 here] | – | 4.94 | – |
| CC(=O)N[C@@H]1CSSC(C)(C)[C@H](C(N)=O)NC(=O)[C@@H](CC(=O)O)NC(=O)CNC(=O)[C@@H](CCCN=C(N)N)N(Cc2ccccc2)C1=O | < 4.00 | 5.11 | – |
| CC(=O)N[C@H]1CSS[C@H](c2ccccc2)[C@@H](C(N)=O)NC(=O)[C@H](CC(=O)O)NC(=O)CNC(=O)[C@H](CCCN=C(N)N)N(C)C1=O (Ac-C[NMeR]GD[X1]-NH2; disulfide 1-5) | 6.90 | 7.01 | – |

| SMILES | pKi [1] | pIC50 (Canis familiaris; Canis lupus familiaris, Plasma) | pIC50 (Canis familiaris) |
| --- | --- | --- | --- |
| CC(=O)N[C@H]1CSSC(C)(C)[C@@H](C(N)=O)NC(=O)[C@H](CC(=O)O)NC(=O)CN(C)C(=O)[C@H](CCCN=C(N)N)N(C)C1=O (single isomer, unassigned) | 4.82 | 4.40 | – |
| CN1C(=O)c2ccccc2SSc2ccccc2NC(=O)[C@H](CC(=O)O)NC(=O)CNC(=O)[C@H]1CCCN=C(N)N | – | 4.59 | – |
| CC(=O)N[C@@H]1C(=O)N(C)[C@@H](CCCN=C(N)N)C(=O)NCC(=O)N[C@@H](CC(=O)O)C(=O)N[C@H](C(N)=O)C(C)(C)SSC1(C)C (single isomer, unassigned) | 8.60 | 6.43 | – |
| CN1CC(=O)N[C@@H](CCCNC(=N)N)C(=O)NCC(=O)N[C@@H](CC(=O)O)C(=O)Nc2ccccc2SSc2ccccc2C1=O | 6.84 | 5.46 | – |
| CC(=O)N[C@H]1CSSC(C)(C)[C@@H](C(N)=O)NC(=O)[C@H](CC(=O)O)NC(=O)CNC(=O)[C@H](CCCN=C(N)N)NC(=O)CNC1=O (single isomer, unassigned) [listing 2 of 2 here] | 6.21 | – | – |
| CC(=O)N[C@@H]1CSSC(C)(C)[C@H](C(N)=O)NC(=O)[C@H](CC(=O)O)NC(=O)CNC(=O)[C@@H](CCCNC(=N)N)NC1=O | < 3.00 | < 3.70 | – |
| CC(=O)N[C@H]1CSSc2ccccc2NC(=O)[C@H](CC(=O)O)NC(=O)CNC(=O)[C@H](CCCNC(=N)N)N(C)C1=O (single isomer, unassigned) | 7.59 | – | – |
| CC(=O)N[C@H]1CSSC(C)(C)[C@@H](C(N)=O)NC(=O)[C@H](CC(=O)O)NC(=O)CNC(=O)[C@H](CCCN=C(N)N)N(C)C(=O)CNC1=O (single isomer, unassigned) | 6.87 | 6.44 | – |
| CC(=O)N[C@H]1CSSC(C)(C)[C@@H](C(N)=O)NC(=O)[C@H](CC(=O)O)NC(=O)CN(C)C(=O)[C@H](CCCN=C(N)N)NC1=O (single isomer, unassigned) | 5.90 | 4.13 | – |
| CN1C(=O)c2ccccc2SSc2ccccc2NC(=O)[C@H](CC(=O)O)NC(=O)CNC(=O)[C@@H]1CCCN=C(N)N (single isomer, unassigned) | – | 7.05 | – |
| CC(=O)N[C@@H]1CSSC(C)(C)[C@H](C(N)=O)NC(=O)C(CC(=O)O)NC(=O)CNC(=O)C(CCCN=C(N)N)NC1=O (single isomer, unassigned; 12) | – | – | 5.39 |
| CC(=O)N[C@H]1CSS[C@@H](c2ccccc2)[C@@H](C(N)=O)NC(=O)[C@H](CC(=O)O)NC(=O)CNC(=O)[C@H](CCCN=C(N)N)N(C)C1=O (Ac-C[NMeR]GD[X4]-NH2; disulfide 1-5) | – | 7.30 | – |
| CC(=O)N[C@H]1CSSC(C)(C)[C@H](C(N)=O)NC(=O)[C@@H](CC(=O)O)NC(=O)CNC(=O)[C@@H](CCCNC(=N)N)NC1=O | 5.58 | 4.01 | – |
| CC(=O)N[C@H]1CSSC(C)(C)[C@@H](C(N)=O)NC(=O)[C@H](CC(=O)O)N(C)C(=O)CNC(=O)[C@H](CCCN=C(N)N)NC1=O (single isomer, unassigned) | – | 3.86 | – |
| CC(=O)N[C@@H]1CSSC(C)(C)[C@H](C(N)=O)NC(=O)C(CC(=O)O)NC(=O)CNC(=O)C(CCCN=C(N)N)NC1=O (single isomer, unassigned; 31) | 5.52 | – | 4.69 |
| CN1C(=O)[C@@H](N)CSSC(C)(C)[C@@H](C(N)=O)NC(=O)[C@H](CC(=O)O)NC(=O)CNC(=O)[C@@H]1CCCN=C(N)N (H-C[NMeR]GD[Pen]-NH2; disulfide 1-5) | 8.03 | 6.70 | – |
| CC(=O)N[C@H]1CSSC(C)(C)[C@@H](C(N)=O)NC(=O)[C@H](CC(=O)O)N(C)C(=O)CNC(=O)[C@H](CCCN=C(N)N)N(C)C1=O (single isomer, unassigned) | – | 4.63 | – |
| CC(=O)N[C@H]1CSS[C@H](c2ccccc2)[C@@H](C(=O)O)NC(=O)[C@H](CC(=O)O)NC(=O)CNC(=O)[C@H](CCCNC(=N)N)N(C)C1=O (Ac-C[NMeR]GD[X1]-OH; disulfide 1-5) | 8.68 | – | – |
| CC(=O)N[C@H]1CSSc2ccccc2NC(=O)[C@H](CC(=O)O)NC(=O)CNC(=O)[C@H](CCCN=C(N)N)NC1=O (single isomer, unassigned) | – | 5.01 | – |
| CN1C(=O)[C@@H](NCC(=O)c2ccccc2)CSSC(C)(C)[C@@H](C(N)=O)NC(=O)[C@H](CC(=O)O)NC(=O)CNC(=O)[C@@H]1CCCN=C(N)N (H-[X2][NMeR]GD[Pen]-NH2; disulfide 1-5) | 7.46 | 6.55 | – |
| CC(=O)N[C@@H]1CSSC(C)(C)[C@H](C(N)=O)NC(=O)[C@@H](CC(=O)O)NC(=O)CNC(=O)[C@@H](CCCN=C(N)N)N(C)C(=O)[C@@H]2CCCN2C1=O | – | 4.61 | – |
| CC(=O)N[C@H]1CSSC(C)(C)[C@@H](C(N)=O)NC(=O)[C@H](CC(=O)O)NC(=O)CNC(=O)[C@H](CCCNC(=N)N)NC(=O)CN(C)C1=O (single isomer, unassigned) | 7.11 | – | – |
| CC(=O)N[C@@H](CCCN=C(N)N)C(=O)NCC(=O)N[C@@H](CC(=O)O)C(N)=O | 5.38 | – | – |

Source: ChEMBL document CHEMBL1127669, “Conformationally constrained peptides and semipeptides derived from RGD as potent inhibitors of the platelet fibrinogen receptor and platelet aggregation” (J Med Chem, 1994)
